Compounds with a hit are over-represented: about 1.1% of the library has one in this group of screens.
FXIIa inh 1536: blocks human coagulation factor XIIa protease activity | 220,000 tested, 0.3% active | inhibition, % at 5 µM | purified FXIIa, Boc-QGR-AMC fluorogenic substrate, 2 h | P00748; in the data active means inhibition above about 40%;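 further: 0% = enzyme with no compound and 100% = blank without enzyme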
KLK5 inh: kallikrein 5 (human) inhibition. Q9Y337. recombinant hK5, fluorogenic AMC substrate cleavage. inhibition, % at 5 µM. 210,000 tested, 0.59% active. AID 873;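 active means inhibition of 40% or more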;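 further: 0% = enzyme controls without compound and 100% = no-enzyme blanks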
FXIa inh: factor XIa (human) inhibition; inhibition, % at 5 µM; AID 798; purified FXIa, Boc-Glu-Ala-Arg-AMC fluorogenic substrate; 220,000 tested, 0.14% active; P03951;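 active means inhibition of at least 40%; inactive means inhibition below 40%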;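 further: fluorescence of freed AMC excited at 355 nm; 0% = enzyme without compound and 100% = no enzyme blank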
Target sequence (P03951 19-387 limits assumed): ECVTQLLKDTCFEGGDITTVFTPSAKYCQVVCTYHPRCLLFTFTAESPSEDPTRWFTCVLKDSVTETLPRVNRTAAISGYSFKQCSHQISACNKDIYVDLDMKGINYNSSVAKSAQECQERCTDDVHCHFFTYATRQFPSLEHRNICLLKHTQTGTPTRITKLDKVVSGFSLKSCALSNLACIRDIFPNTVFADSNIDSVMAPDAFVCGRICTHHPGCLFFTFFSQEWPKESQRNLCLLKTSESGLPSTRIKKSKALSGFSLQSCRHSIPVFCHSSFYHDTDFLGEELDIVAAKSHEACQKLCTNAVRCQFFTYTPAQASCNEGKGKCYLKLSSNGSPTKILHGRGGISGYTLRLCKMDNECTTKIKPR
Target sequence (P03951 388-625 limits assumed): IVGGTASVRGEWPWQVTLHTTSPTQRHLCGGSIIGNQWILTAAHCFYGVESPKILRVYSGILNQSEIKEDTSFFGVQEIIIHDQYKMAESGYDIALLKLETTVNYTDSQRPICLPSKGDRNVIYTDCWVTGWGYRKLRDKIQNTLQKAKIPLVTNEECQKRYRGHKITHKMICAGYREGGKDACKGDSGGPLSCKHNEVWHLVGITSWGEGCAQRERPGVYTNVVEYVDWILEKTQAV
Calb biofilm kill: mixture kills Candida albicans biofilm cells. AID 1242. C. albicans biofilm persisters + clotrimazole, fluorescence viability; primary screen in compound mixtures of four per well. inhibition, % at 7.6 µM. 120,000 tested, 0.02% active;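 active means inhibition above 30.3% in the primary screen of four-compound pools, then above 30% when the compound was retested; inconclusive means passed the primary limit but could not be retested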;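 further: compounds exposed to preformed 24 h biofilms for 48 h; 0% = untreated biofilm control and 100% = clotrimazole plus chlorhexidine kill blank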
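Test system: C. albicans CAF4-2 wild-type biofilms; buffer or medium: RPMI/MOPS medium, pH 7.0; schedule: 24 h biofilm formation, then 48 h compound exposure, 37 °C; detection: Alamar Blue fluorescence; measure: percent inhibition of biofilm viability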
thrombin 1536: blocks human thrombin protease activity. P00734. alpha-thrombin, Boc-VPR-AMC fluorogenic substrate cleavage. inhibition, % at 5 µM. 220,000 tested, 0.26% active. AID 1046;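 active means inhibition at or above 40%; inactive means inhibition below 40%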;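 further: 0% = enzyme with no compound and 100% = wells without enzyme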
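Material: human alpha-thrombin protein. Incubation: reaction at ambient temperature. Technique: fluorescence of released AMC, ex 355 nm, em 460 nm. Control set: no-compound enzyme wells and no-enzyme blanks. Also added: Boc-VPR-AMC substrate, 15 µM final. Buffer or medium: pH 7.5 Tris (50 mM) with NaCl 150 mM, Tween 20 0.05%.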
Furin inh: blocks human furin protease activity. P09958. purified furin, fluorogenic substrate cleavage. inhibition, % at 20 µM or 30 µM. 220,000 tested, 0.061% active; in the data active means inhibition above about 25%
Numbers without * were called inactive; ? = inconclusive; nt = no result shown.

SMILES	FXIIa inh 1536	KLK5 inh	FXIa inh	Calb biofilm kill	thrombin 1536	Furin inh
Cc1cc(C)nc(NC(=O)c2ccc([N+](=O)[O-])o2)n1	3.9	-13.0	6.1	16.8	-9.5	-15.4
Cc1nn(-c2ccccc2)c(C)c1NC(=O)c1cccs1	12.1	49.8*	7.0	nt	15.8	-3.0
O=C1Nc2c(c(=O)[nH]c(=O)n2-c2ccccc2)C1(Nc1ncccn1)C(F)(F)F (centres undefined)	31.7	155.8*	15.1	nt	12.5	-21.9
O=c1cc(CN2CCN(c3ccc(F)cc3)CC2)c2cc3c(cc2o1)CCCC3	27.0	40.3*	18.4	nt	17.0	-19.5
CCCc1cc(C(=O)Nc2cccnc2)no1	7.4	-16.9	4.2	nt	-4.9	-14.9
Cn1c(=O)cc(OCCCC(=O)NC2CCCC2)c2ccccc21	22.5	70.0*	17.0	nt	16.8	-8.5
NC(=O)c1ccccc1OC1CCC1	7.3	-0.1	0.5	22.4	-9.2	-21.8
O=C(CSc1nc2ccccc2o1)c1cc2ccccc2oc1=O	12.5	30.0	6.1	nt	81.1*	-8.8
CCn1c(C(=O)Nc2ccsc2C(=O)OC)cc2sc(Cl)cc21	-5.0	46.5*	-1.4	nt	5.3	-28.3
O=C(NC1CCCc2ccccc21)C1CCN(S(=O)(=O)c2ccccc2)CC1 (centres undefined)	19.1	7.0	9.8	8.3	17.6	-17.5
CN(C(=O)CCn1c(=S)oc2ccccc21)c1ccc(F)cc1	19.2	21.5	5.2	7.1	22.7	-1.8
Cc1cccc(C)c1NC(=S)N/N=C/c1c(Cl)cccc1Cl	29.1	23.4	31.0	5.0	50.1*	-13.9
COc1ccc(/C=C2\CCCC3C2=NN(C(=O)COC(=O)CNC(=O)c2ccccc2)C3c2ccc(OC)cc2)cc1 (centres undefined)	16.3	47.0*	2.5	nt	12.9	2.4
Cn1ccc(CC(=O)N2CCC(N3CCC(C(=O)N4CCCC4)CC3)CC2)c1	1.6	-1.9	-2.0	28.0	-8.3	-15.2
COc1ccc(N2CCN(S(=O)(=O)c3cnc[nH]3)CC2)cc1	10.8	7.4	-0.9	5.2	4.8	-16.0
O=C(Nc1ccc(Cl)cc1)Nc1nc(-c2sccc2Br)cs1	-6.2	4.5	-6.0	nt	-3.6	-22.5
C=C(C)CSc1nnc(-c2ccc(OC)cc2)n1N	15.5	45.0*	2.9	nt	15.4	-16.1
O=C(NCc1ccncc1)C(=O)C1C(=O)Nc2ccccc21 (centres undefined)	5.6	-0.1	-0.6	1.0	-12.8	-20.4
Cn1c2c(c3ccccc31)CCSC2=O	71.5*	2.4	10.9	nt	-0.3	-15.2
O=C(Nc1ccc(Cl)cc1)Nc1nc(-c2ccccc2O)cs1	29.4	35.2	53.2*	25.1	18.8	-7.7
CCc1nc2ccc(C(=O)NCc3ccco3)cc2nc1CC	6.7	3.6	-4.5	nt	-3.2	-22.3
COc1cccc(/C=N/NC(=O)c2[nH]c(C)c(C(=O)N/N=C/c3cccc(OC)c3O)c2C)c1O	18.6	-158.8	40.3*	nt	2.6	-18.5
O=C(c1ccc(N2CCCC2=O)cc1)N1CCN(c2ccccc2)CC1	15.9	3.2	-6.8	nt	-2.8	-10.2
Cc1cc(C)nc(NS(=O)(=O)c2ccc(NC(=O)C3CC(=O)N(c4ccccc4)C3)cc2)n1 (centres undefined)	31.1	59.5*	12.4	nt	34.2	-1.5
O=C1C=C(NCc2ccc(Cl)cc2)CCC1	22.9	49.7*	5.5	10.2	14.2	-13.5
SMILES	FXIIa inh 1536	KLK5 inh	FXIa inh	Calb biofilm kill	thrombin 1536	Furin inh
O=C(NNC(=O)C(c1ccccc1)c1ccccc1)c1cccs1	25.4	55.6*	19.4	nt	103.7*	-9.5
COC(=O)/C=C1\SC(=Nc2ccccc2)NC1=O	20.9	-19.5	8.7	18.4	4.0	-1.9
COc1ccc(N=CC2=C(O)CC(C)(C)CC2=O)cc1	-5.0	12.2	-11.7	nt	-4.4	34.3*
CCc1ccc(C(=O)COC(=O)CNC(=O)c2ccc(N3C(=O)c4ccccc4C3=O)cc2)cc1	26.9	43.7*	3.7	nt	3.8	-17.9
Cc1cc(=O)[nH]c(-n2ncc(C#N)c2N)n1	2.1	-3.6	-3.7	7.6	-7.6	-29.2
CCC(CC)c1nnc(NC(=O)Cc2ccccc2[N+](=O)[O-])s1	-9.1	-9.6	-4.0	21.7	-2.6	0.6
CC1CN(S(=O)(=O)c2cccc(C(F)(F)F)c2)CC(C)O1 (centres undefined)	5.2	-10.3	3.5	12.0	0.3	-11.7
Cc1occc1-c1nnc(SCC(=O)Nc2ccccc2)n1CCc1ccccc1	5.3	-29.4	2.5	nt	6.0	-17.5
COc1cc(C(=O)O/N=C2\C=CC(=O)C(C)=C2)cc(OC)c1OC	96.2*	1.2	12.4	nt	3.8	-14.8
CN(C)C(CNC(=O)CSc1nnc(-c2ccco2)o1)c1ccccc1 (centres undefined)	33.4	74.1*	7.2	nt	26.1	-26.7
O=C(c1ccc(S(=O)(=O)NCC2CCCO2)cc1)N1CCc2ccccc21 (centres undefined)	29.2	0.0	24.2	nt	3.3	-0.2
CCn1cc(C(=O)NCc2ccco2)c(=O)c2cc(S(=O)(=O)N3CCC(C)CC3)ccc21	22.6	-3.1	2.5	nt	8.4	-14.6
O=C1CN(C(=O)COc2ccc(F)cc2Cl)c2ccccc2N1	12.4	54.1*	-3.8	16.2	14.0	-3.7
Cc1ccc(S(=O)(=O)N2CCN(CC(=O)N/N=C\c3cccnc3)CC2)cc1	6.3	41.3*	10.8	6.8	10.6	-18.8
O=C(NCC(c1cccnc1)N1CCN(c2ccc(F)cc2)CC1)OCc1ccccc1 (centres undefined)	14.1	46.4*	9.6	nt	21.2	-0.9
CC(C)[C@H](NC(=O)c1ccco1)C(=O)OCC(=O)Nc1ccccc1OC(F)F	5.1	53.5*	2.2	18.7	-1.6	-12.9
Cc1cc(C)c(OCC(=O)Nc2nnn(C)n2)c(Br)c1	-1.1	-36.4	0.5	nt	-9.0	-14.9
CCCS(=O)(=O)N1CCCC(c2nc(-c3ccc(OC)cc3)no2)C1 (centres undefined)	-3.1	-7.5	3.9	nt	-3.4	-23.3
COc1ccc(N(C(=O)c2ccco2)S(=O)(=O)c2ccccc2)cc1	16.3	-4.0	10.4	nt	57.8*	1.9
O=C1c2cccc3cccc(c23)C(=O)N1CCCN1CCN(c2ccc(F)cc2)CC1	10.9	3.6	7.9	7.3	nt	-1.3
Cc1ccc(OCC(=O)Nc2nnn(C)n2)c(C)c1	43.1*	-17.4	28.1	nt	3.6	-26.0
COc1cc(OC)cc(C(=O)NNC(=O)c2ccccc2Br)c1	0.9	30.5	-4.0	4.6	88.6*	-6.4
CCOc1ccc(NC(=O)Nc2cc(OCC(F)(F)F)cc(OCC(F)(F)F)c2)cc1	10.9	-7.6	-1.5	18.9	-7.4	-19.3
O=[N+]([O-])c1ccc2c(c1)c1ccccc1n2CCO	50.0*	22.7	24.4	21.4	39.1	6.4

Compound activity as filed in PubChem.
